Measurements reported in ChEMBL document CHEMBL1125756, “Synthesis and antiarrhythmic activity of alpha-[(diarylmethoxy)methyl]-1-piperidineethanols” (1991).

Key:
[1] = tested on: Canis familiaris; assay: Percent of normal beats after 5 mg/kg given over 5 min by i.v. infusion.; type: functional, Canis lupus familiaris; settings: route intravenous
How it was run: (§1)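 Coronary-artery-ligated dogs with ventricular arrhythmias received 5 mg/kg iv in 10–20 mL isotonic saline, infused over 5 min. Limb lead II ECG was monitored continuously for up to 6 h or until activity ended. Percent normal sinus beats was scored at control, end of dose, 20 min and 1 h. Results are mean ± SEM for n≥3 and mean ± SD for n=2.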

[2] = tested on: Canis familiaris; assay: Activity rating following 5 mg/kg i.v. administration.; settings: route intravenous
[3] = tested on: Canis familiaris; assay: Percent of normal beats 20 min after 5 mg/kg given over 5 min by i.v. infusion.; type: functional, Canis lupus familiaris; settings: route intravenous; how it was run: as §1
[4] = tested on: Canis familiaris; assay: Percent of normal beats 1 hr after 5 mg/kg given over 5 min by i.v. infusion.; type: functional, Canis lupus familiaris; settings: route intravenous; how it was run: as §1
[5] = tested on: Canis familiaris; assay: Degree of tachycardia in conscious normal dogs.; type: functional, Canis lupus familiaris
How it was run: (§2)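 Conscious normal dogs, trained to sit quietly while sling-restrained, received 5 mg/kg iv over 5 min, as in the ligated-dog protocol. Heart rate came from continuous limb lead II ECG at control, end of dose, 20 min and 1 h. Dogs above 140 beats/min were followed until the rate fell to 140. Degree was graded severe ≥200, moderate 160–199, slight <160 with a rise ≥20, none ≤20 change. Duration was graded long >2 h, moderate 0.5–2 h, short <0.5 h.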

[6] = tested on: Canis familiaris; assay: Period of tachycardiac effect in conscious normal dogs; 0.5-2; type: functional, Canis lupus familiaris; how it was run: as §2
[7] = tested on: Canis familiaris; assay: […] at the end of the dose.(5 mg/kg was given intravenously over a 5-min period in normal dogs.); type: functional, Canis lupus familiaris
[8] = tested on: Canis familiaris; assay: […] 1 h after a dose of 5 mg/kg given intravenously over a 5-min period in normal dogs.; type: functional, Canis lupus familiaris; settings: route intravenous
[9] = tested on: Canis familiaris; assay: […] 20 min after a dose of 5 mg/kg given intravenously over a 5-min period in normal dogs.; type: functional, Canis lupus familiaris; settings: route intravenous
[10] = tested on: Canis familiaris; assay: Degree of tachycardia in conscious normal dogs; 160-199; type: functional, Canis lupus familiaris
How it was run: (§3)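 Conscious normal dogs, trained to sit quietly while sling restrained, were given 5 mg/kg iv as an infusion over 5 min in isotonic saline. Heart rate came from continuous limb lead II ECG during a control period, at end of dose, and at 20 min and 1 h. Degree bands were ≥200, 160–199, and <160 beats/min after a rise of ≥20. Duration bands were >2 h, 0.5–2 h and <0.5 h. Two dogs were used.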

[11] = tested on: Canis familiaris; assay: Period of tachycardiac effect in conscious normal dogs; type: functional, Canis lupus familiaris; how it was run: as §3
[12] = tested on: Canis familiaris; assay: […] 1 h after a dose of 5 mg/kg given intravenously over a 5-min period […].; type: functional, Canis lupus familiaris; settings: route intravenous
How it was run: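 Dogs with coronary artery ligation and ventricular arrhythmia received 5 mg/kg iv in 10–20 mL isotonic saline, infused over 5 min. Limb lead II ECG was monitored continuously for up to 6 h. Percent normal sinus beats was scored at control, at end of dose, and at 20 min and 1 h. Values are mean ± SEM for three or more animals and mean ± SD for two.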

[13] = tested on: Canis familiaris; assay: Degree of tachycardiac effect in conscious normal dogs

SMILES	Normal beats [1] [%]	Activity rating [2]	Normal beats [3] [%]	Normal beats [4] [%]	Rating [5] [beats min-1]	Rating [6] [h]	Heart rate [7] [beats min-1]	Heart rate [8] [beats min-1]	Heart rate [9] [beats min-1]	Rating [10] [beats min-1]	Rating [11] [h]	Heart rate [12] [beats min-1]	Rating [13] [beats min-1]
Cc1ccccc1C(OCC(O)CN1CCCCC1)c1ccccc1C.O=C(O)C(=O)O (configuration not stated)	79	21	31	16									
Cc1ccccc1C(OCC(O)CN1CCCCC1C)c1ccccc1C.O=C(O)C(=O)O (configuration not stated)	49	36	44	24									
CC1CCC(C)N1CC(O)COC(c1ccccc1)c1ccccc1 (configuration not stated)	96	36	39	12	<160	0.5	140	102	117				
C[N+](C)(C)CC(O)COC(c1ccccc1)c1ccccc1 (configuration not stated)	52	9	1	0	>200	0.5	242	118	135				
CC1CCCC(C)[N+]1(C)CC(O)COC(c1ccccc1)c1ccccc1.[Cl-] (configuration not stated)	15	15	33	28			167	101	152	160	<0.5		
CC(OCC(O)CN1C(C)CCCC1C)c1ccccc1 (configuration not stated)	62	13	16	11	<160		156	144	101		>2		
CC1CCCC(C)N1CC(O)CSC(c1ccccc1)c1ccccc1 (configuration not stated)	95	51	49	42			185		148	160	<0.5	148	
Cc1ccccc1C(OCC(O)CN1C(C)CCCC1C)c1ccccc1 (configuration not stated)	87	68	71	81		0.5	153	134	153	160			
CC1CCCC(C)N1CC(O)COC(c1ccccc1)c1ccccc1 (configuration not stated)	88	56	67	53		0.5	172	150	171	160			
Cc1ccccc1C(OCC(O)CN1C(C)CCCC1C)c1ccccc1C (configuration not stated)	87	51	68	50	<160		153	142	113		<0.5		
Cc1cccc(C)c1C(OCC(O)CN1C(C)CCCC1C)c1c(C)cccc1C (configuration not stated)	49	47	76	54									
COc1ccccc1C(OCC(O)CN1C(C)CCCC1C)c1ccccc1OC (configuration not stated)	100	57	62	33	>200		234	232	232		>2		
Cc1cccc(C)c1C(OCC(O)CN1C(C)CCCC1C)c1ccccc1 (configuration not stated)	60	8	19	16									
CCN(CC)CC(=O)Nc1c(C)cccc1C.Cl	86	20	23	9									
CN(C)CC(O)COC(c1ccccc1)c1ccccc1.Cl (configuration not stated)	61	19	25	15			121	110	115				< 20
CC1CCCC(C)N1CC(O)CNC(c1ccccc1)c1ccccc1.Cl.Cl (configuration not stated)	92	44	47	30	<160		141	122	132		<0.5		
CCN(CC)CCNC(=O)c1ccc(N)cc1.Cl [PROCAINAMIDE HYDROCHLORIDE]	72	52	66	34									
